{"data": "Results of several laboratories", "target": "SNF-related serine/threonine-protein kinase (SNRK, Homo sapiens, UniProt Q9NRH2)", "Sequence (Q9NRH2 1-765, as in one of the studies)": "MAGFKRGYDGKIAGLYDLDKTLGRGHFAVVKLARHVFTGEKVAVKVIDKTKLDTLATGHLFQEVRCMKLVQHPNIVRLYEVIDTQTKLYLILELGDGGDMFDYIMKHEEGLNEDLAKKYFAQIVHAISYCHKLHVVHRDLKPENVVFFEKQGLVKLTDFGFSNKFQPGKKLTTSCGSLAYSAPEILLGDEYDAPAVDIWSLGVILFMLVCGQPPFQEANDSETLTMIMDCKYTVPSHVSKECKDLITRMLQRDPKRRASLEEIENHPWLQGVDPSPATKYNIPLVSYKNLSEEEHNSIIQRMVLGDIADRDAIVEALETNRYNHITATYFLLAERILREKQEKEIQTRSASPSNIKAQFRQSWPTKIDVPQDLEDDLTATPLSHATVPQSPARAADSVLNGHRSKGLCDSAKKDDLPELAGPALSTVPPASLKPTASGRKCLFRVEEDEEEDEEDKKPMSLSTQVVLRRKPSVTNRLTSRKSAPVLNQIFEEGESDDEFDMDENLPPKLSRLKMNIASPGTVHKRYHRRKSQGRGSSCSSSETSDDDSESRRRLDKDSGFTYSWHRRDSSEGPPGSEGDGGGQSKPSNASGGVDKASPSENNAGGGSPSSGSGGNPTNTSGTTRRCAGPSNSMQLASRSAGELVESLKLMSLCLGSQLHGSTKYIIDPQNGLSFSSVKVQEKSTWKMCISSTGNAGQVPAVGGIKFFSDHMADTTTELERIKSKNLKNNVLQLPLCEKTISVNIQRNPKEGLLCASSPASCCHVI", "note": "Compare with care: the assays were run in different laboratories."}
{"Compound": "c1ccc(CNc2nc(N3CCOc4ccccc43)nc3c2CCCC3)cc1", "test": "target engagement in cells, inhibitor, chemoproteomics", "setting": "20 mM", "quantity": "inhibition", "result": "0.3%"}
{"Compound": "Nc1ncnc2occ(-c3ccc(NC(=O)Nc4cc(C(F)(F)F)ccc4F)cc3)c12", "test": "cell-free assay, inhibitor", "setting": "20 µM", "quantity": "remaining signal", "result": "64%"}
{"Compound": "Cc1cnc(NC2CCOCC2)nc1-n1cnc(C(=O)NC(CN)c2cc(F)cc(Cl)c2)c1 (stereo not drawn)", "test": "enzyme activity, inhibitor, radiometric", "setting": "1 µM", "quantity": "remaining activity", "result": "100%"}
{"Compound": "CN1CC(Oc2cnc(C#N)cc2-c2ccn3nc(NC(=O)C4CC4)cc3c2)C1", "test": "enzyme activity, inhibitor", "setting": "1 µM", "quantity": "inhibition", "result": "-12%"}
{"Compound": "Cc1sc(C(=O)NC2COC2)cc1-n1cc(NC(=O)Nc2c(F)cccc2Cl)cn1", "test": "enzyme activity, inhibitor", "setting": "10 µM", "quantity": "remaining activity", "result": "102%"}
{"Compound": "Cc1cc(NC(=O)c2cccc3cc(-c4cccc5[nH]nc(N)c45)ccc23)ccc1F", "test": "enzyme activity, inhibitor", "setting": "0.1 µM", "quantity": "activity vs control", "result": "109%"}
{"Compound": "COc1cccc2c(NCc3ccccc3)nc(-n3c(N)nc4ccccc43)nc12", "test": "target engagement in cells, inhibitor, chemoproteomics", "setting": "20 mM", "quantity": "inhibition", "result": "1.2%"}
{"Compound": "Cc1ccc(NC(=O)c2ccc(C)c(C(F)(F)F)c2)cc1C#Cc1nn(C2CCC(O)CC2)c2ncnc(N)c12 (stereo not drawn)", "test": "cell-free assay", "setting": "10 µM", "quantity": "remaining signal", "result": "92%"}
{"Compound": "CNC(=O)Nc1ccc2c(c1)CC[C@@]21OC(=O)N(CC(=O)N(Cc2ccc(F)cc2)[C@@H](C)C(F)(F)F)C1=O", "test": "cell-free assay, competition with immobilised ligand", "setting": "1 µM", "quantity": "remaining binding", "result": "96%"}
{"Compound": "COc1cc(Cl)c(C(=O)N[C@@H](CN[C@H]2CC[C@@H](N)CC2)Cc2ccc(C#N)cc2)cc1-c1ccc(CN[C@H](C)c2ccc(C)cc2)o1", "test": "enzyme activity, inhibitor", "setting": "1 µM", "quantity": "remaining activity", "result": "104%"}
{"Compound": "O=C(Nc1cnn(-c2csc(C(=O)NC3COC3)c2)c1)Nc1ccccc1Cl", "test": "enzyme activity, inhibitor", "setting": "5 µM", "quantity": "remaining activity", "result": "96.8%"}
{"Compound": "C[C@@H]1CN(c2cc(-c3nn(C)c4ccc(OC5(C)CC5)cc34)ncn2)C[C@H](C)O1", "test": "cell-free assay, competition with immobilised ligand", "setting": "1 µM", "quantity": "remaining binding", "result": "92%"}
